Screens deposited in PubChem BioAssay by several laboratories.
SR-BI DiI-HDL act: activators of SR-BI mediated DiI-HDL uptake, primary screen, ldlA[mSR-BI] CHO cells, DiI fluorescence; 320,000 tested, 0.096% active; activation, % at 12.5 µM; 3 h; 100 = double the neutral-control signal;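 active = mean replicate activation of at least 60% and every replicate at or above 60%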;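 also: 0% = median plate neutral-control signal and 100% = twice that signal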
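Material: SR-BI-overexpressing, LDLR-lacking CHO cells | Dosing: Single compound concentration, delivered by pin transfer | Probe or stimulus: Labelled HDL, 10 µg/mL | Signal: Bottom-read cell fluorescence after medium removal, ex 550/em 595 nm | Schedule: 3 h, 37 °C | Evaluation: HDL uptake via cellular fluorescence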
FN deposition inh: inhibitors of fibronectin matrix deposition, primary screen, AH1F cells, Alexa488-fibronectin fluorescence, plate reader; AH1F fibroblasts, overnight; inhibition, % at 12.6 µM; 350,000 tested, 0.086% active;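 active = mean inhibition across replicates of 30% or more, regardless of how many single replicates reach that level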;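 also: positive control wells lacked labelled fibronectin entirely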
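Material: AH1F fibroblast monolayer depositing Alexa488-labelled fibronectin into matrix | Input: 10000 AH1F cells/well | Medium: DMEM plus 2% serum, read in PBS | Reagent: Alexa488-fibronectin, 24 nM final in well | Compound dosing: One dose per compound, pinned | Schedule: 1 h adhesion, overnight exposure | Measured by: Fluorescence at 485 nm excitation, 525 nm emission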
SR-BI HDL uptake: inhibitors of SR-BI mediated HDL lipid uptake, primary screen, ldlA[mSR-BI] cells, fluorescence, single point. ldlA[mSR-BI] CHO cells, DiI-HDL uptake fluorescence, 3 h. 320,000 tested, 0.96% active. inhibition, % at 12.5 µM. Scavenger receptor class B member 1 (Mus musculus), Q61009;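 active = mean replicate inhibition of at least 70% and a set share of replicates each scoring 70 or more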;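 also: 0% = median of neutral control wells and 100% = median of positive control wells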
Target sequence (Q61009 whole entry, looked up): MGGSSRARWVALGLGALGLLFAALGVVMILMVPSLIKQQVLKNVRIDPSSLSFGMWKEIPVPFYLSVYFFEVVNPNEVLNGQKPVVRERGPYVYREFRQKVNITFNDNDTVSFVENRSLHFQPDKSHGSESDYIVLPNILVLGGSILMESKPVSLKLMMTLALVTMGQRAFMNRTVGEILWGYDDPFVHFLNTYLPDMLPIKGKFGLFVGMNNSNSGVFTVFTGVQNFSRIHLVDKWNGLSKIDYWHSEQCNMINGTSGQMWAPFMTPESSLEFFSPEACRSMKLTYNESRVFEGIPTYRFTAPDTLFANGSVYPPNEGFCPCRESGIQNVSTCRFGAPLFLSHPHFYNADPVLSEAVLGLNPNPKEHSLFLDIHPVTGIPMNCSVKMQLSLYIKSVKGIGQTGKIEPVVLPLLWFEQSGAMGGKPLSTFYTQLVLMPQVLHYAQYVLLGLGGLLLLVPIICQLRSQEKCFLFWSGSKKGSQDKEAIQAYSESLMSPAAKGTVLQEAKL
Efflux pump mplx: inhibitors of Candida efflux pumps in yeast, primary screen, S. cerevisiae, Nile Red, multiplex | S. cerevisiae Candida pump triplex | inhibition, % at 10 µM | 330,000 tested, 0.44% active;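 active = plate passing quality check with inhibition over a set limit, or well fluorescence over plate mean plus 4 SD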;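 also: Nile Red retained in pooled yeast measured as flow cytometry median fluorescence; 0% = buffer negative control and 100% = Enniatin B positive control; higher means more Nile Red kept so more efflux inhibition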
CaV13 FRET inh: Disruptors of the CACNA1D IQ motif to Ca2+-dependent inactivation inhibitor domain association, primary screening, Förster resonance energy transfer in intact living …. HEK cells, CFP/YFP FRET ICDI-IQ, plate reader, 10 min; percent FRET-ratio fall versus neutral wells. inhibition, % at 12.3 µM. 340,000 tested, 0.098% active;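 active = mean replicate inhibition of at least 30% and at least 1% of replicates passing that level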;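 also: 0% = median of the neutral control wells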
An asterisk follows results filed as active; x = no result given. In the library only some 1.2% were active in any assay of this set; here they are far more common.

SMILES	SR-BI DiI-HDL act	FN deposition inh	SR-BI HDL uptake	Efflux pump mplx	CaV13 FRET inh
COc1ccc(NC(=O)Nc2ccc3c(c2)C(=O)N([C@H](C)CO)C[C@H](C)[C@H](CN(C)Cc2ccc(C(F)(F)F)cc2)OCCCC[C@H](C)O3)cc1	x	4	x	x	x
O=C(c1ccc(F)cc1)C1CCN(C(=O)Nc2ccccc2Cl)CC1	-48	-8	48	0	64*
CCCNC(=S)Nc1cc2oc3ccccc3c2cc1OC	-89	x	89*	0	x
NC(=S)NN=C1c2cc(Cl)ccc2-c2c1cc(Cl)cc2[N+](=O)[O-]	-105	x	105*	x	x
O=c1c2ccccc2nc(COc2ccccc2)n1/N=C/c1cc([N+](=O)[O-])ccc1O	-130	15	130*	0	-2
O=C(CCn1nc(-c2ccc(Cl)cc2)ccc1=O)NCCCN1CCCCCC1	-73	x	73*	0	-5
CC(C)C(NC(=O)C12CC3CC(CC(C3)C1)C2)C(=O)N/N=C/C1=C(N2CCOCC2)C(=C\c2cccc([N+](=O)[O-])c2)/CC1 (configuration not stated)	-85	0	85*	0	-3
CCOC(=O)N1CCN(C(=O)CSCC(=O)Nc2nc(-c3ccc(-c4ccccc4)cc3)cs2)CC1	-85	2	85*	1	-6
C[C@@H](NC(=O)C[C@H]1CC[C@H]2[C@@H](COC[C@H](O)CN2Cc2cc(F)ccc2F)O1)c1ccccc1	x	-1	x	x	x
C[C@@H]1CN([C@@H](C)CO)C(=O)c2cc(-c3ccc(C#N)cc3)cnc2O[C@H]1CN(C)Cc1cncnc1	x	-1	x	x	x
C[C@H]1CN(C)C(=O)Cc2cc(N(C)C)ccc2O[C@@H]1CN(C)S(C)(=O)=O	x	4	x	x	x
Cc1ccccc1S(=O)(=O)N(C)C[C@H]1OCc2cn(nn2)CCCC(=O)N([C@@H](C)CO)C[C@H]1C	x	3	x	x	x
COc1ccc(NC(=O)Nc2ccc3c(c2)CC(=O)N([C@H](C)CO)C[C@@H](C)[C@H](CN(C)C(=O)Nc2ccccc2)O3)cc1	-70	-3	70*	1	-4
CO[C@@H]1CN(C)C(=O)c2cc(NC(C)=O)ccc2OC[C@@H](C)N(Cc2cccc(F)c2)C[C@@H]1C	x	-2	x	x	x
COc1ccc([C@H]2CC=CC[C@H](C)Oc3ccccc3C(=O)N(C)[C@H](C)C(=O)N2)c(OC)c1 (mixture of isomers)	x	6	x	x	x
Cc1cccc(NC(=O)CSc2nc3ccc(N4C(=O)c5ccccc5C4=O)cc3s2)c1C	-11	x	11	-4	-8
Fc1cc(NC(=S)NCc2ccc(CNC(=S)Nc3ccc(Cl)c(F)c3)cc2)ccc1Cl	-73	-2	73*	0	-3
CCNC(=S)Nc1cc2oc3ccccc3c2cc1OC	-84	x	84*	0	x
O=C(C[C@@H]1CC[C@H](NC(=O)c2ccccc2)[C@@H](CO)O1)NCc1ccncn1	x	1	x	x	x
COc1ccc(/C=C/C(=O)NC(=S)NCCc2ccc(OC)c(OC)c2)cc1	-83	x	83*	0	-8
COc1ccc(/C=C2\Sc3ccc(C(=O)NC4CC4)cc3N(C)C2=O)cc1OC	-76	8	76*	0	-7
O=C(Cn1cnc2ccccc2c1=O)c1ccc(Br)cc1	1	-1	-1	0	-5
O=C(C[C@@H]1CC[C@H]2[C@@H](COC[C@H](O)CN2C(=O)c2ccncc2)O1)NC1Cc2ccccc2C1	x	0	x	x	x
CCOc1cc(C(=O)Nc2cccc(C(C)=O)c2)ccc1OCC(=O)N1CCCCC1	-74	2	74*	0	-4
Nc1nonc1-n1nnc(C(=O)N/N=C/c2ccccc2F)c1-c1cccs1	-74	-4	74*	0	-16
COc1ccc(S(=O)(=O)/N=C2\C=C(Nc3ccc(O)cc3)C(=O)c3ccccc32)cc1	-56	36*	56	0	-4
Cc1nc(N2CCC(C)CC2)c2c(C)c(C(=O)Nc3ccc4c(c3)OCCO4)sc2n1	-69	7	69	0	-5
CCc1ccc(NC(=O)CCc2c(C)nn(-c3ccc(N4CCCCC4)nn3)c2C)cc1	-81	3	81*	0	-11
CN(C(=O)COC(=O)c1cc(S(=O)(=O)N2CCCCC2)ccc1Cl)c1ccccc1	-72	1	72*	0	-5
O=C(OCn1ncc(Cl)c(Cl)c1=O)c1ccc(C(F)(F)F)cc1	-5	x	5	x	-9
